Tests used:
L. major promastigotes = experiment: Activity against promastigotes; format: cell-based; conditions: Leishmania major, 24 h, read-out: IC50 L. major (P)
In short: (§1)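 Promastigotes of L. major MHOM/SA/85/JISH118 or L. amazonensis MHOM/BR/LTB0016 were kept at 25 °C for at most 10 passages in Schneider's with 10% FBSi, 2% human urine and 5 mM HEPES. Late-exponential cells were seeded at 3×10^6 cells/mL. They were treated 24 h with test compound (DMSO stock diluted in Schneider's), in triplicate. Controls were 0.5% DMSO and amphotericin B. Resazurin read-out; IC50 fitted.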

[1] = system: L. infantum promastigotes; experiment: Activity against promastigotes; format: cell-based; conditions: Leishmania infantum, 24 h, read-out: IC50 L. infantum (P)
In short: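 L. infantum MHOM/MA/67/ITMAP263 promastigotes were grown at 25 °C for at most 10 passages in RPMI with 10% FBSi and 5 mM HEPES, pH 7.4. Late-exponential cells were seeded at 3×10^6 cells/mL and exposed for 24 h to test compound (DMSO stock diluted in RPMI), in triplicate. Controls were 0.5% DMSO and amphotericin B. Resazurin fluorescence gave viability and IC50 was fitted.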

[2] = system: L. amazonensis promastigotes; experiment: Activity against promastigotes; format: cell-based; conditions: Leishmania amazonensis, 24 h, read-out: IC50 L. amazonensis (P)
In short: as §1

[3] = Cytotoxicity in mammalian cells; format: cell-based, BALB/c mice; conditions: BALB/c, mouse, bone marrow-derived macrophages (BMDM)
In short: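 Bone-marrow cells from BALB/c mice were differentiated for 7 days at 37 °C, 5% CO2. The medium was DMEM with 10% FBSi, 1% NEAA and 10% L929-conditioned medium. The resulting macrophages were exposed to test compound at up to 40 μM for 24 h. Viability was measured by resazurin assay. CC50 was calculated from percent viability relative to untreated control.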

[4] = system: L. infantum axenic amastigotes; experiment: Activity against axenic amastigotes; format: cell-based; conditions: Leishmania infantum, 24 h, read-out: IC50 L. infantum (AA)
In short: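 L. infantum axenic amastigotes came from parasites recently recovered from infected mouse spleen. They were kept at 37 °C, 5% CO2 in MAA with 20% iFBS, 2 mM Glutamax and 0.023 mM hemin. Cells were seeded at 1.5×10^5 per well in MAA20. Test compound was dissolved in DMSO and diluted in medium for 24 h, in triplicate. Controls were 0.5% DMSO and amphotericin B. Viability was read by resazurin fluorescence and IC50 fitted.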

[5] = system: L. infantum intracellular amastigotes; experiment: IC50 against Leishmania intracellular amastigotes in infected macrophages; format: cell-based, Leishmania infantum; conditions: CC50 BMDM versus IC50 intracellular amastigotes
In short: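 Ratio of BMDM CC50 (resazurin, 24 h) to intracellular IC50. For IC50, BALB/c BMDM were infected 3 h with stationary-phase L. infantum promastigotes (10:1), then washed. After 24 h, test compound in DMEM was added for 24 h, with 0.5% DMSO and amphotericin B controls. Cells were fixed, DAPI/CellMask stained and imaged automatically. IC50 was derived from percent infected macrophages.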

Row | IC50 (L. major promastigotes) | IC50 [1] | IC50 [2] | IC50 [4] | SMILES | CC50 at 24 h [3] | selectivity index [5]
1 | > 20 µM | > 20 µM | > 20 µM |  | C/C=C(\C)C(=O)NCc1ccc2c(c1)C(=O)CC(C)(C)N2 [Compound 14c, (E)-N-((2,2-dimethyl-4-oxo-1,2,3,4-tetrahydroquinolin-6-yl)methyl)-2-methylbut-2-enamide] | > 40 µM | 
2 | > 20 µM | > 20 µM | > 20 µM |  | Cc1ccc(Cc2ccc3c(c2)C(=O)CC(C)(C)O3)cc1 [Compound 21, 2,2-dimethyl-6-(4-methylbenzyl)chroman-4-one] |  | 
3 | > 20 µM | > 20 µM | > 20 µM |  | C/C=C(\CO)C(=O)NCc1ccc2c(c1)C(=O)CC(C)(C)N2 [Compound 14g, (E)-N-((2,2-dimethyl-4-oxo-1,2,3,4-tetrahydroquinolin-6-yl)methyl)-2-(hydroxymethyl)but-2-enamide] |  | 
4 | > 20 µM | > 20 µM | > 20 µM |  | C/C=C(\CO)C(=O)NCc1ccc2c(c1)C(=O)CC(C)(C)O2 [Compound 13a, (E)-N-((2,2-dimethyl-4-oxochroman-6-yl)methyl)-2-(hydroxymethyl)but-2-enamide] |  | 
5 | > 20 µM | > 20 µM | > 20 µM |  | CC(C)=CC(=O)NCc1ccc2c(c1)C(=O)CC(C)(C)N2 [Compound 14d, N-((2,2-dimethyl-4-oxo-1,2,3,4-tetrahydroquinolin-6-yl)methyl)-3-methylbut-2-enamide] | > 40 µM | 
6 | 0.17 ± 0.08 µM | 0.18 ± 0.09 µM | 0.2 ± 0.06 µM | 0.4 ± 0.3 µM | C[C@@H]1[C@H](O)[C@@H](C)/C=C/C=C/C=C/C=C/C=C/C=C/C=C/[C@H](O[C@@H]2O[C@H](C)[C@@H](O)[C@H](N)[C@@H]2O)C[C@@H]2O[C@](O)(C[C@@H](O)C[C@@H](O)[C@H](O)CC[C@@H](O)C[C@@H](O)CC(=O)O[C@H]1C)C[C@H](O)[C@H]2C(=O)O [Amphotericin B, reference compound] | 4.37 ± 0.97 µM | 
7 | > 20 µM | > 20 µM | > 20 µM |  | C/C=C(\CO)C(=O)OCc1ccc2c(c1)C(=O)CC(C)(C)O2 [Compound 12a, (2,2-dimethyl-4-oxochroman-6-yl)methyl (E)-2-(hydroxymethyl)but-2-enoate] |  | 
8 | > 20 µM | > 20 µM | > 20 µM |  | C/C=C/C(=O)NCc1ccc2c(c1)C(=O)CC(C)(C)N2 [Compound 14b, (E)-N-((2,2-dimethyl-4-oxo-1,2,3,4-tetrahydroquinolin-6-yl)methyl)but-2-enamide] | > 40 µM | 
9 |  |  |  | 25.3 ± 2.1 µM | CCCCCCCCNCc1ccc2c(c1)C(=O)CC(C)(C)O2 [Compound 13c, 2,2-dimethyl-6-((octylamino)methyl)chroman-4-one] | 40.2 ± 5.7 µM | 1.6
10 | > 20 µM | > 20 µM | > 20 µM |  | CC1(C)CC(=O)c2cc(CNC(=O)/C=C/c3cccs3)ccc2N1 [Compound 14f, (E)-N-((2,2-dimethyl-4-oxo-1,2,3,4-tetrahydroquinolin-6-yl)methyl)-3-(thiophen-2-yl)acrylamide] | > 40 µM | 
11 | > 20 µM |  | 10 to 20 µM |  | CC1(C)CC(=O)c2cc(CNC(=O)C/C=C/c3ccccc3)ccc2N1 [Compound 14e, (E)-N-((2,2-dimethyl-4-oxo-1,2,3,4-tetrahydroquinolin-6-yl)methyl)-4-phenylbut-3-enamide] | > 40 µM | 

— paper PMC7096758 (Heliyon, 2020)
